# Substitutions are numbered along the chain they refer to.
# Experiments:
# Conditions in all cases: stereoisomer not certain
# [1] = target: T1, OR2B3 (Homo sapiens) (UniProt O76000)
# T1 sequence (whole entry): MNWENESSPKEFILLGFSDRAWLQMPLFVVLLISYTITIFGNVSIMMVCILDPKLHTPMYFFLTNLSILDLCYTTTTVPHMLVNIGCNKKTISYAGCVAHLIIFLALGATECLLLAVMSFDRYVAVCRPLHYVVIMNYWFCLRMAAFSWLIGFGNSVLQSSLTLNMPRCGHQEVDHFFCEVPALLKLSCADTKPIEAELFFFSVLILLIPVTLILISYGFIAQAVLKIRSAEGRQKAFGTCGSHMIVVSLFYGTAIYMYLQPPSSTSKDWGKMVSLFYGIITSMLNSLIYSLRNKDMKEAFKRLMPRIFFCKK
# Summary of the method: (§1)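 Each entry records the cell line, G-protein, co-transfected protein and tags used. Methods varied with the source, often transient luciferase assays in mammalian cell lines. A receptor–molecule pair is called responsive (active) if the original authors judged its signal statistically different from baseline and non-responsive (inactive) otherwise.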
# [2] = target: T2, OR2B6 (Homo sapiens) (UniProt P58173)
# T2 sequence (whole entry): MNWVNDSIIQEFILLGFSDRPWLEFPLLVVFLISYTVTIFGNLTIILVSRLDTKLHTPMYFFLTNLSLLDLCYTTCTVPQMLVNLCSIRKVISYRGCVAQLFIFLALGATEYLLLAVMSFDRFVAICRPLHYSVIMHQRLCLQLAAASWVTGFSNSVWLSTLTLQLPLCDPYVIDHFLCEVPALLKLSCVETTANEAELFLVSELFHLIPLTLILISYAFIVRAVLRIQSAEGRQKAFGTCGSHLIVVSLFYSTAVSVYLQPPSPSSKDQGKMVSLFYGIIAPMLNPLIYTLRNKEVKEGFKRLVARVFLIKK
# Summary of the method: as §1
# [3] = test system: T3, OR2BB
# T3 sequence (whole entry): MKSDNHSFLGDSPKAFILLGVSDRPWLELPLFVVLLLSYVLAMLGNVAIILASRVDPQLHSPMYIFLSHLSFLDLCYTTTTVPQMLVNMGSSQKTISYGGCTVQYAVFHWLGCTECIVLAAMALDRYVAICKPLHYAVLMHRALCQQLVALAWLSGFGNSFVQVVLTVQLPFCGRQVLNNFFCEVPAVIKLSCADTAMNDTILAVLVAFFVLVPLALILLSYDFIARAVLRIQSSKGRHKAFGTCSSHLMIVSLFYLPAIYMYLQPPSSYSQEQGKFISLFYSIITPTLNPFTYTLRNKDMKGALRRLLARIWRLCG
# Summary of the method: as §1
# [4] = test system: T4, OR2BB; remark: listed apart in the source
# T4 sequence (whole entry): T3 sequence (whole entry) with D223G
# Summary of the method: as §1
# [5] = target: T5, OR2C1 (Homo sapiens) (UniProt O95371)
# T5 sequence (whole entry): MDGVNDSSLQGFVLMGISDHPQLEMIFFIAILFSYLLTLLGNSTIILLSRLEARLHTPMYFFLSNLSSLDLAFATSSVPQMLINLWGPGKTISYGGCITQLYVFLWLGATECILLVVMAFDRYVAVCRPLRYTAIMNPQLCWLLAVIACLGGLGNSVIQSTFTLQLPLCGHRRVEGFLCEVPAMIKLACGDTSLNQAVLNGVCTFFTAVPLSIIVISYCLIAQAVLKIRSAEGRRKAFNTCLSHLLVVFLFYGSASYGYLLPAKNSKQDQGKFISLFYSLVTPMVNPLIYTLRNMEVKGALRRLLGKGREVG
# Summary of the method: as §1
# [6] = test system: T6, OR2C1
# T6 sequence (whole entry): T5 sequence (whole entry) with C149W
# Summary of the method: as §1
# [7] = test system: T7, OR2BB; remark: listed apart in the source
# T7 sequence (whole entry): T3 sequence (whole entry) with D223G, T293I, D300G
# Summary of the method: as §1
# [8] = test system: OR2BB; remark: listed apart in the source
# Summary of the method: as §1
# Target sequence in this assay (as listed by the source): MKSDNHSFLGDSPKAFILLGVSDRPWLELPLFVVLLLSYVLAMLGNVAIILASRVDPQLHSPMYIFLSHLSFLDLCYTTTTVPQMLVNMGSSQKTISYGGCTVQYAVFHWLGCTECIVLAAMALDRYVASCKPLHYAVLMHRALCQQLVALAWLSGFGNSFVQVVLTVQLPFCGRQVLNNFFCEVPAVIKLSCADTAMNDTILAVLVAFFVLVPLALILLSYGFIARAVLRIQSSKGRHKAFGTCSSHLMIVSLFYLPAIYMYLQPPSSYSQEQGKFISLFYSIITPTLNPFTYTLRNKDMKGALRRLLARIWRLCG
# [9] = test system: OR2C1; remark: listed apart in the source
# Summary of the method: as §1
# Target sequence in this assay (as listed by the source): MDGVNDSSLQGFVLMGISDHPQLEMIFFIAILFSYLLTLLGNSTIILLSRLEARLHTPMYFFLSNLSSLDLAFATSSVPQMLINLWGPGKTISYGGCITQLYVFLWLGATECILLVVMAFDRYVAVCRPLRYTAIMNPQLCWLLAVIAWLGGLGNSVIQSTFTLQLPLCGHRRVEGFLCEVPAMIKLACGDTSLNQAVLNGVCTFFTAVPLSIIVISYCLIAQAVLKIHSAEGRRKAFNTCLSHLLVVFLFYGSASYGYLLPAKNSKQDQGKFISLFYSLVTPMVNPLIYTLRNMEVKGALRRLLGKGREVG
# [10] = test system: OR2C1; remark: listed apart in the source
# Summary of the method: as §1
# Target sequence in this assay (as listed by the source): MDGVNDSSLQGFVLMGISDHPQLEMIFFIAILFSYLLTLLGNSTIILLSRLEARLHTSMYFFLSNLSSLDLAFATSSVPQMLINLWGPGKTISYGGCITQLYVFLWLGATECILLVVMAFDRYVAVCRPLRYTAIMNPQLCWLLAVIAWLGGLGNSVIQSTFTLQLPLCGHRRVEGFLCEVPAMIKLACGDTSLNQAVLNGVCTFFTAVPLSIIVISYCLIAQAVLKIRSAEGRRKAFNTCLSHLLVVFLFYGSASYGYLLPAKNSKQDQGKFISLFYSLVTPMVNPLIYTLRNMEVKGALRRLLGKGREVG
structure (smiles),measurement,setting,value
CC(C)(C)C1CCCCC1OCCCCO (centres undefined),odorant receptor agonist call,[1],inactive
COC1CC2CC1C1CC(C=O)CC21 (centres undefined),odorant receptor agonist call,[1],inactive
CC1=CCC2CC1C2(C)C (centres undefined),odorant receptor agonist call,[1],inactive
CC1CC(C)(c2ccccc2)CO1 (centres undefined),odorant receptor agonist call,[1],inactive
CC(=O)C=CC1=C(C)CCCC1(C)C,odorant receptor agonist call,[1],active
CCC(=O)C=CC1C(C)=CCCC1(C)C (centres undefined),odorant receptor agonist call,[1],inactive
C=CC(C)(CCC=C(C)C)OC(C)=O (centres undefined),odorant receptor agonist call,[1],inactive
CCCCCC1C(=O)CCC1CC(=O)OC (centres undefined),odorant receptor agonist call,[1],inactive
CC(CC=O)c1ccc(C(C)(C)C)cc1 (centres undefined),odorant receptor agonist call,[1],inactive
CCCC(C)C(=O)OCC (centres undefined),odorant receptor agonist call,[1],inactive
CCCCCCCCC(OC(C)=O)OC(C)=O,odorant receptor agonist call,[1],inactive
OCc1ccccc1,odorant receptor agonist call,[1],inactive
CC(C)CCCC(C)(C)O,odorant receptor agonist call,[1],inactive
CC1=NC(C)C(C)S1 (centres undefined),odorant receptor agonist call,[1],inactive
same,odorant receptor agonist call,[2],inactive
same,odorant receptor agonist call,[3],inactive
same,odorant receptor agonist call,[4],inactive
same,odorant receptor agonist call,[5],inactive
same,odorant receptor agonist call,[6],inactive
CC(C)=CCCC(C)CC=O (centres undefined),odorant receptor agonist call,[1],inactive
Cc1ccc(C(C)C)cc1O,odorant receptor agonist call,[1],inactive
CCC=C(C)C(O)CCCCC (centres undefined),odorant receptor agonist call,[1],inactive
CC=CC(=O)C1C(C)=CCCC1(C)C (centres undefined),odorant receptor agonist call,[1],inactive
CCC1OC(C)=C(O)C1=O (centres undefined),odorant receptor agonist call,[1],inactive
same,odorant receptor agonist call,[2],inactive
same,odorant receptor agonist call,[3],inactive
same,odorant receptor agonist call,[4],inactive
same,odorant receptor agonist call,[5],inactive
same,odorant receptor agonist call,[6],inactive
Cc1occc(=O)c1OC(=O)C(C)C,odorant receptor agonist call,[1],inactive
CCOC(=O)CC1(C)OCCO1,odorant receptor agonist call,[1],inactive
CCCCCC1COCCC1OC(C)=O (centres undefined),odorant receptor agonist call,[1],inactive
CCc1ccc(CC(C)(C)C=O)cc1,odorant receptor agonist call,[1],inactive
C=CCOC(=O)COCCC(C)C,odorant receptor agonist call,[1],inactive
COc1ccc(C)cc1,odorant receptor agonist call,[1],inactive
Cc1cnc(C)c(C)n1,odorant receptor agonist call,[1],inactive
same,odorant receptor agonist call,[2],inactive
same,odorant receptor agonist call,[3],inactive
same,odorant receptor agonist call,[4],inactive
same,odorant receptor agonist call,[5],inactive
same,odorant receptor agonist call,[6],inactive
CCCC(S)CCOC(C)=O (centres undefined),odorant receptor agonist call,[1],inactive
same,odorant receptor agonist call,[2],inactive
same,odorant receptor agonist call,[3],inactive
same,odorant receptor agonist call,[4],inactive
same,odorant receptor agonist call,[5],inactive
same,odorant receptor agonist call,[6],inactive
CCCCC1CCC(=O)O1 (centres undefined),odorant receptor agonist call,[1],inactive
CC(=O)OCc1ccccc1,odorant receptor agonist call,[1],inactive
same,odorant receptor agonist call,[5],inactive
CCCCCCCC(C)=O,odorant receptor agonist call,[5],inactive
CCCCCOC(=O)CCCCC,odorant receptor agonist call,[5],inactive
CCCCCCCCC(=O)O,odorant receptor agonist call,[5],inactive
CCC(=O)C(=O)CC,odorant receptor agonist call,[5],inactive
CC(C)=CCCC(C)=CCO,odorant receptor agonist call,[1],inactive
same,odorant receptor agonist call,[5],inactive
CC(=O)c1c(C)c([N+](=O)[O-])c(C(C)(C)C)c([N+](=O)[O-])c1C,odorant receptor agonist call,[2],inactive
same,odorant receptor agonist call,[5],inactive
c1ccc2ncccc2c1,odorant receptor agonist call,[3],inactive
same,odorant receptor agonist call,[7],active
same,odorant receptor agonist call,[4],active
same,odorant receptor agonist call,[8],inactive
CCCCOC(=O)C(C)OC(=O)CCC (centres undefined),odorant receptor agonist call,[5],inactive
CCCCCO,odorant receptor agonist call,[5],inactive
CCCCCC(=O)C(C)C(C)=O (centres undefined),odorant receptor agonist call,[1],inactive
same,odorant receptor agonist call,[2],inactive
same,odorant receptor agonist call,[5],inactive
CC1=C(O)C(=O)OC1C (centres undefined),odorant receptor agonist call,[1],inactive
same,odorant receptor agonist call,[2],inactive
same,odorant receptor agonist call,[3],inactive
same,odorant receptor agonist call,[4],inactive
same,odorant receptor agonist call,[5],inactive
same,odorant receptor agonist call,[6],inactive
CCCCCC(S)C(C)CO (centres undefined),odorant receptor agonist call,[1],inactive
same,odorant receptor agonist call,[2],inactive
same,odorant receptor agonist call,[5],inactive
O=C1CCOc2ccccc21,odorant receptor agonist call,[5],inactive
CCC1OC(=O)C(O)=C1C (centres undefined),odorant receptor agonist call,[1],inactive
same,odorant receptor agonist call,[2],inactive
same,odorant receptor agonist call,[3],inactive
same,odorant receptor agonist call,[4],inactive
same,odorant receptor agonist call,[5],inactive
same,odorant receptor agonist call,[6],inactive
CCC(S)C(C)CO (centres undefined),odorant receptor agonist call,[1],inactive
same,odorant receptor agonist call,[2],inactive
same,odorant receptor agonist call,[5],inactive
CC1=C(O)C(=O)C(C)O1 (centres undefined),odorant receptor agonist call,[1],inactive
same,odorant receptor agonist call,[2],inactive
same,odorant receptor agonist call,[3],inactive
same,odorant receptor agonist call,[4],inactive
same,odorant receptor agonist call,[5],inactive
same,odorant receptor agonist call,[6],inactive
CC(CO)CS (centres undefined),odorant receptor agonist call,[1],inactive
same,odorant receptor agonist call,[2],inactive
same,odorant receptor agonist call,[5],inactive
O=C(c1ccccc1)c1ccccc1,odorant receptor agonist call,[5],inactive
c1coc(CSSCc2ccco2)c1,odorant receptor agonist call,[7],active
same,odorant receptor agonist call,[4],active
same,odorant receptor agonist call,[6],inactive
CCCCCC(=O)CC,odorant receptor agonist call,[5],inactive
O=c1ccc2ccccc2o1,odorant receptor agonist call,[3],inactive
same,odorant receptor agonist call,[7],active
same,odorant receptor agonist call,[4],active
same,odorant receptor agonist call,[8],inactive
same,odorant receptor agonist call,[5],inactive
CCCCCCC(C)=O,odorant receptor agonist call,[5],inactive
CCCCCCC=CCCC=O,odorant receptor agonist call,[1],inactive
same,odorant receptor agonist call,[2],inactive
same,odorant receptor agonist call,[3],inactive
same,odorant receptor agonist call,[4],inactive
same,odorant receptor agonist call,[5],inactive
same,odorant receptor agonist call,[6],inactive
CC(=O)Oc1ccccc1,odorant receptor agonist call,[5],inactive
CCCC(=O)C(C)=O,odorant receptor agonist call,[5],inactive
CCCCCCCCCC(=O)[O-].[H+],odorant receptor agonist call,[5],inactive
CC1CCCCCCCCCCCCC(=O)C1 (centres undefined),odorant receptor agonist call,[2],inactive
same,odorant receptor agonist call,[5],inactive
CCCCC(S)C(C)CO (centres undefined),odorant receptor agonist call,[1],inactive
same,odorant receptor agonist call,[2],inactive
same,odorant receptor agonist call,[5],inactive
CCCCCCCCS,odorant receptor agonist call,[9],active
same,odorant receptor agonist call,[6],active
same,odorant receptor agonist call,[10],active
O=C([O-])C[SH2+],odorant receptor agonist call,[6],active
